Active and inactive are the calls of the source. The rule behind the calls is not given here.
Assays:
Emu-TCL1 = assay: Induction of apoptosis in mouse Emu-TCL1 cells model of CLL assessed as mitochondrial membrane depolarization at 10 uM after 48 hrs by TMRM dye based flow cytometric analysis; format: functional, cell-based
Summary of the method: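 Splenocytes from Eμ-TCL1 leukaemic mice were treated with 10 μM or DMSO vehicle for 48 h, then TMRM-loaded. Flow cytometry gave the percentage of TMRM-low cells as mean ± SD (n = 3).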

[1] = Induction of Pro-apoptosis in human HL-60 cells assessed as increase in apoptotic cells at 10 uM after 48 hrs by Annexin-V/PI-staining based flow cytometry; format: functional
NIH3T3 = assay: Cytotoxicity against mouse NIH3T3 cells assessed as inhibition of cell growth measured after 24 hrs by neutral red uptake assay; format: functional, cell-based; conditions: NIH3T3, 24 h
Summary of the method: (§1)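 Neutral red uptake viability test. NIH3T3 fibroblasts or primary human oral epithelial cells were exposed to compound at 0.1 to 120 μM. EC50 was derived, with SD below 5%.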

SCC-4 [2] = assay: Cytotoxicity against human SCC-4 cells assessed as reduction in cell viability measured after 48 hrs by alamar blue viability assay; format: functional, cell-based; conditions: SCC-4, 48 h
Summary of the method: (§2)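 Oral squamous carcinoma cells were exposed for 48 h to at least 8 increasing concentrations. Viability was read by AlamarBlue. IC50 is the concentration that halves viability, taken as the mean ± SD of at least three independent experiments.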

Ca9-22 = assay: Cytotoxicity against human Ca9-22 cells assessed as reduction in cell viability measured after 48 hrs by alamar blue viability assay; format: functional, cell-based; conditions: Ca9-22, 48 h; summary of the method: as §2
HL-60 [3] = assay: Induction of autophagy in human HL-60 cells assessed as increase in LC3-II protein level at 10 uM in presence of chloroquine […] by Immunoblotting analysis; format: functional, cell-based
HL-60 [4] = assay: Induction of autophagy in human HL-60 cells assessed as increase in LC3-II protein level at 10 uM measured up to 1 hr by Immunoblotting analysis; format: functional, cell-based
HL-60 [5] = assay: Induction of autophagy in human HL-60 cells assessed as increase in p62 protein level at 10 uM […] by Immunoblotting analysis; format: functional, cell-based
[6] = target: Nuclear factor NF-kappa-B complex (Homo sapiens) (UniProt Q00653+P19838+Q04206); assay: Inhibition of NF-kappaB phosphorylation in human HL-60 cells at 10 uM measured after 2 hrs by Immunoblotting analysis; format: cell-based
Summary of the method: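 HL-60 cells were treated at 10 μM or with DMSO vehicle for 2 h. Phospho-NF-κB and phospho-Erk1/2 were immunoblotted and quantified by densitometry relative to β-tubulin. Data are mean ± SD (n = 2), analysed by one-way ANOVA.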

[7] = Induction of Pro-apoptosis in human HL-60 cells assessed as increase in apoptotic cells at 10 uM after 24 hrs by TMRM dye based flow cytometric analysis; format: functional
KYSE-520 cell line [8] = assay: Induction of apoptosis in human KYSE520 cells assessed as increase in apoptotic cells at 3 to 10 uM after 72 hrs by Annexin V-FITC/PI staining based flow cytometry method; format: functional, cell-based; conditions: dose 3-10 µM
Summary of the method: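 KYSE-520 cells were treated at 3 and 10 μM for 72 h, then analysed by flow cytometry after Annexin V/PI dual staining.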

OE33 = assay: Cytotoxicity against human OE33 cells assessed as inhibition of cell growth measured after 72 hrs by MTT assay; format: functional, cell-based; conditions: OE33, 72 h
Summary of the method: (§3)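 Oesophageal adenocarcinoma lines were exposed to at least 8 increasing concentrations for 72 h. Viability was measured by MTT. IC50 is the mean ± SD of at least three independent experiments.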

KYSE-520 cell line [9] = assay: Cytotoxicity against human KYSE520 cells assessed as inhibition of cell growth measured after 72 hrs by alamar blue viability assay; format: functional, cell-based; conditions: KYSE-520, 72 h
Summary of the method: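 KYSE-520 oesophageal cells were exposed to at least 8 increasing concentrations for 48 h or 72 h. Viability was read out to give IC50, as the mean ± SD of at least three independent experiments.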

SCC-4 [10] = assay: Induction of autophagy in human SCC-4 cells assessed as increase in LC3-II to LC3-I ratio at 10 uM incubated for 30 mins in presence of EBSS followed by compound addition and measured after 3 hrs by Western blot analysis; format: functional, cell-based
Summary of the method: (§4)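 SCC4 cells were pre-incubated with or without EBSS for 30 min, then given 10 μM compound, with 10 μM chloroquine as reference, for 3 h. LC3-I/II was assessed by Western blot with GAPDH loading control. The LC3-II/LC3-I ratio came from densitometry, as mean ± SEM of four experiments, with an unpaired one-tailed t-test.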

[11] = Cytotoxicity against human SKGT4 cells assessed as inhibition of cell growth measured after 72 hrs by MTT assay; format: functional, cell-based; conditions: SKGT4, 72 h; summary of the method: as §3
OE19 = assay: Cytotoxicity against human OE19 cells assessed as inhibition of cell growth measured after 72 hrs by MTT assay; format: functional, cell-based; conditions: OE19, 72 h; summary of the method: as §3
SCC-4 [12] = assay: Induction of autophagy in human SCC-4 cells assessed as increase in LC3-II to LC3-I ratio at 10 uM in absence of EBSS measured after 3 hrs by Western blot analysis; format: functional, cell-based; summary of the method: as §4
[13] = Cytotoxicity against human Primary oral epithelial cells assessed as inhibition of cell growth measured after 24 hrs by neutral red uptake assay; format: toxicity, cell-based; summary of the method: as §1
HeLa [14] = assay: Cytotoxicity against human HeLa cells assessed as inhibition of cell growth measured after 48 hrs by MTT assay; format: functional, cell-based
Summary of the method: (§5)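 MTT assay. Cells were exposed for 48 h to increasing concentrations of compound. Ovarian A2780 was paired with its P-gp-overexpressing A2780AD counterpart, and HeLa with HeLa β3, which overexpresses the tubulin β3 isotype. IC50 is the mean ± SD of three independent experiments.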

A549 = assay: Cytotoxicity against human A549 cells assessed as inhibition of cell growth measured after 48 hrs by MTT assay; format: functional, cell-based; conditions: A549, 48 h
[15] = Ratio of IC50 for cytotoxicity against human […] assessed as inhibition of cell growth measured after 48 hrs to IC50 for cytotoxicity against human A2780 cells assessed as inhibition of cell growth measured after 48 hrs; format: functional
Summary of the method: (§6)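 MTT assay: cells exposed to increasing compound concentrations for 48 h. Lines were A2780 and its P-gp-overexpressing A2780AD counterpart, and HeLa and HeLa β3 (tubulin β3-overexpressing). IC50 is the mean ± SD of three independent experiments. R/S is the IC50 in the resistant line divided by that in the parental line.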

A2780 [16] = assay: Cytotoxicity against human A2780AD cells assessed as inhibition of cell growth measured after 48 hrs by MTT assay; format: functional, cell-based; conditions: A2780, 48 h; summary of the method: as §5
[17] = Ratio of IC50 for cytotoxicity against human HeLa cells overexpressing tubulin beta3 assessed as inhibition of cell growth measured after 48 hrs to IC50 for cytotoxicity against human HeLa cells assessed as inhibition of cell growth measured after 48 hrs; format: functional; summary of the method: as §6
Tubulin (Homo sapiens) = Tubulin (Homo sapiens) (UniProt P68371+Q9H4B7+P0DPH7+P68366+Q13509+Q71U36+P04350+Q3ZCM7+P07437+P68363+Q9BQE3+Q6PEY2+Q13885+Q9BVA1+Q9BUF5); assay: Binding affinity to microtubule polymerization (unknown origin) assessed as formation of microtubule at 27.5 uM measured for 2 hrs by plate reader method; format: protein-complex assay
Summary of the method: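 25 μM tubulin in GAB buffer with compound at 27.5 μM or DMSO vehicle; podophyllotoxin 27.5 μM as destabiliser control. Polymerisation started by raising temperature from 4 to 37 °C at time 0; microtubule formation followed as absorbance increase over time.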

A2780 [18] = assay: Cytotoxicity against human A2780 cells assessed as inhibition of cell growth measured after 48 hrs by MTT assay; format: functional, cell-based; conditions: A2780, 48 h; summary of the method: as §5
HeLa [19] = assay: Cytotoxicity against human HeLa cells overexpressing tubulin beta3 assessed as inhibition of cell growth measured after 48 hrs by MTT assay; format: functional, cell-based; summary of the method: as §5
SCC-4 [20] = assay: Induction of apoptosis in human SCC-4 cells assessed as increase in apoptotic cells at 2 uM after 48 hrs by Annexin V-FITC/PI staining based flow cytometry method; format: functional, cell-based
Summary of the method: (§7)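 SCC4 cells were treated at 0.5 or 2 μM for 48 h, then stained with Annexin V/PI and analysed by flow cytometry. Data are mean ± SEM of three independent experiments, with an unpaired one-tailed t-test versus vehicle.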

SCC-4 [21] = assay: Induction of apoptosis in human SCC-4 cells assessed as increase in apoptotic cells at 0.5 uM after 48 hrs by Annexin V-FITC/PI staining based flow cytometry method; format: functional, cell-based; summary of the method: as §7
[22] = Cytotoxicity against human TR146 cells assessed as reduction in cell viability measured after 48 hrs by alamar blue viability assay; format: functional, cell-based; conditions: TR146, 48 h; summary of the method: as §2
[23] = Induction of Pro-apoptosis in human HL-60 cells assessed as increase in apoptotic cells at 25 uM after 24 hrs by TMRM dye based flow cytometric analysis; format: functional

Sequence of Nuclear factor NF-kappa-B complex (Homo sapiens) (P19838 whole entry, looked up): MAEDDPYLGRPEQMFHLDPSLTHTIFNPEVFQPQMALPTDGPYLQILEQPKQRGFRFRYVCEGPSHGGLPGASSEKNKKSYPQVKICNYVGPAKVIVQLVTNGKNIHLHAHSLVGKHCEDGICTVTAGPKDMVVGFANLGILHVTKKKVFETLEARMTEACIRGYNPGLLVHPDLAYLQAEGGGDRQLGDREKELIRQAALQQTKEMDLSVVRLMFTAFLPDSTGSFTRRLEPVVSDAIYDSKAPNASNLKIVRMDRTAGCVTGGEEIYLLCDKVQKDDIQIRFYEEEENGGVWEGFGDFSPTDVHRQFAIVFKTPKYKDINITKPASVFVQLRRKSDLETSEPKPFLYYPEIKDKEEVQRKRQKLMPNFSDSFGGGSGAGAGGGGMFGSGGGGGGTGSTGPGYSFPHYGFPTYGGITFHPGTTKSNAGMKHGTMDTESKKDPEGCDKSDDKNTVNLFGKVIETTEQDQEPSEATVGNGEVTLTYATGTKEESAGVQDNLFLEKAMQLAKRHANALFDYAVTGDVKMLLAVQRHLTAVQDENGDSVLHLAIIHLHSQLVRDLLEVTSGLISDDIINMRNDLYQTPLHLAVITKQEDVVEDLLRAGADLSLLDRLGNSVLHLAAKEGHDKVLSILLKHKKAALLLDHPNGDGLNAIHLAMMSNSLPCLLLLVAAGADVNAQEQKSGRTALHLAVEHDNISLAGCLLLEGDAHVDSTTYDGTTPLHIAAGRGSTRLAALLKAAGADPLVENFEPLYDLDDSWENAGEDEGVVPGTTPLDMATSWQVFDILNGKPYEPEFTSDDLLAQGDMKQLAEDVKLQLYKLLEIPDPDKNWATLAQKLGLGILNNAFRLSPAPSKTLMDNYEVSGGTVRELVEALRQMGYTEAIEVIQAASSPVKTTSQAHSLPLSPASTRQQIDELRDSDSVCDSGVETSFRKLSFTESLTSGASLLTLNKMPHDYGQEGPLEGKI
Sequence of Nuclear factor NF-kappa-B complex (Homo sapiens) (Q00653 whole entry, looked up): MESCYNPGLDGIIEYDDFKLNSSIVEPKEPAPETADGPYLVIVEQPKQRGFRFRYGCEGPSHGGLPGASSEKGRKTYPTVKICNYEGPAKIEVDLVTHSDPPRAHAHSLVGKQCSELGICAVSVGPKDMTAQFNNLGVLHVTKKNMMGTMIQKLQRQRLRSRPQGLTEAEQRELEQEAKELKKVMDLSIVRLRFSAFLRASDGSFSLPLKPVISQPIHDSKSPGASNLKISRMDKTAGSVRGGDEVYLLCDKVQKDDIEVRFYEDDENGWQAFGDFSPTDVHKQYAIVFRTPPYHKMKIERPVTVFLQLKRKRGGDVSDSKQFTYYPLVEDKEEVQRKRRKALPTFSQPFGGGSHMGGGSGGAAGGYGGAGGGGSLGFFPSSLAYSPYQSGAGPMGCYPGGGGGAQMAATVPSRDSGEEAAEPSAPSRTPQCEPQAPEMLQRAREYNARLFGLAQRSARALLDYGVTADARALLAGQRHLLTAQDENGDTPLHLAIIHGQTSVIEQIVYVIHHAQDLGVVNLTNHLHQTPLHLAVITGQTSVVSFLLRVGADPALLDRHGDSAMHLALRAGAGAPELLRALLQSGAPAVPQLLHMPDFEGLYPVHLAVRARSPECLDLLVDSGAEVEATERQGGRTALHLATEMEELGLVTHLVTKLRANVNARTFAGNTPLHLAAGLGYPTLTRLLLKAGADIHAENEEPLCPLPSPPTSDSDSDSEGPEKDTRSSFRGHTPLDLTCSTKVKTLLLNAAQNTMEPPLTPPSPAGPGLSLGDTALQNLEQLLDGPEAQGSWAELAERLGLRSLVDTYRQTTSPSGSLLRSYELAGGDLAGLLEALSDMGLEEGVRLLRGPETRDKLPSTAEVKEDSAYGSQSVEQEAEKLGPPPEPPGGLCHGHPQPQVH
Sequence of Nuclear factor NF-kappa-B complex (Homo sapiens) (Q04206 whole entry, looked up): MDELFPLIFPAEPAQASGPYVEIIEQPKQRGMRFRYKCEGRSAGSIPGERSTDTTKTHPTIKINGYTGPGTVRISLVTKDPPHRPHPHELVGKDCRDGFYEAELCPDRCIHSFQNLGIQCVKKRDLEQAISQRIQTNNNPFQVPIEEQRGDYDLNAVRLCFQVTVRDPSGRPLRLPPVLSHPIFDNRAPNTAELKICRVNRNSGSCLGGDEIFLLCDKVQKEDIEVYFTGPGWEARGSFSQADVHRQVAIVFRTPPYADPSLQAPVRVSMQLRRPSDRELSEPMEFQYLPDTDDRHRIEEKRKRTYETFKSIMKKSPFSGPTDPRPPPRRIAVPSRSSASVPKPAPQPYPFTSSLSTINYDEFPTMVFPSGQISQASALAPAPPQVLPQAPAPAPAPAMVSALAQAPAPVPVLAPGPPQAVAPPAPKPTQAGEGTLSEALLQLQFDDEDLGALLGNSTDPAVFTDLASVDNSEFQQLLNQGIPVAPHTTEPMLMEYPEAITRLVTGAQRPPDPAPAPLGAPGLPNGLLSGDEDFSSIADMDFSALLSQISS

| inhibition [6] | Structure (SMILES) | Activity (Emu-TCL1) | Activity [1] | EC50 (NIH3T3) [µM] | Activity (HL-60 [3]) | Activity (HL-60 [4]) | Activity (HL-60 [5]) | Activity [7] | other results |
| --- | --- | --- | --- | --- | --- | --- | --- | --- | --- |
| – | CC(C)(C)OC(=O)N1CCC(C(=O)OC2=C(c3cccc4ncccc34)Oc3cc4ccccc4cc3-n3cccc32)CC1 | Active | >=30% | 6 | – | – | – | – | – |
| – | CN(C)C(=O)OC1=C(c2cccc3ccccc23)Oc2ccccc2-n2cccc21 | – | >=70% | – | – | – | – | – | IC50 (SCC-4 [2]): 0.16 µM; IC50 (Ca9-22): 0.17 µM |
| Active | CC(=O)OC1=C(c2cccc3ccccc23)Oc2cc3ccccc3cc2-n2cccc21 | Active | >=70% | – | Active | Active | Active | >=50% | – |
| Active | CC(=O)OC1=C(c2cccc3ncccc23)Oc2cc3ccccc3cc2-n2cccc21 | Active | >=70% | – | Active | Active | Active | – | Activity (KYSE-520 cell line [8]): Active; IC50 (OE33): 0.32 µM; IC50 (KYSE-520 cell line [9]): 138 µM; Activity (SCC-4 [10]): Active; IC50 [11]: 0.51 µM; IC50 (OE19): 0.73 µM; Activity (SCC-4 [12]): Active |
| – | CC(=O)OC1=C(c2cccc3ccccc23)Oc2ccc(N3CCN(C)CC3)cc2-n2cccc21 | Active | <30% | 45 | – | – | – | – | – |
| Active | CCN(CC)CCCC(C)NC(=O)OC1=C(c2cccc3ncccc23)Oc2cc3ccccc3cc2-n2cccc21 (racemic) | Active | >=70% | 6 | Active | Active | Active | – | IC50 (SCC-4 [2]): 0.91 µM; EC50 at 24 h [13]: 45 µM; Activity (KYSE-520 cell line [8]): Active; IC50 (HeLa [14]): 0.921 µM; IC50 (A549): 1.38 µM; IC50 (OE33): 1.38 µM; Ratio IC50 [15]: 1.18; IC50 (A2780 [16]): 1.21 µM; Ratio IC50 [17]: 0.72; Activity (Tubulin (Homo sapiens)): Active; IC50 (A2780 [18]): 1.03 µM; IC50 (KYSE-520 cell line [9]): 41.9 µM; IC50 (HeLa [19]): 0.661 µM; Activity (SCC-4 [10]): Active; IC50 (Ca9-22): 2 µM; Activity (SCC-4 [20]): Active; Activity (SCC-4 [21]): Active; Activity (SCC-4 [12]): Active; IC50 [22]: 1.5 µM |
| – | CN(C)C(=O)OC1=C(c2cccc3ccccc23)Oc2ccc(Cl)cc2-n2cccc21 | – | – | – | – | – | – | >=50% | Activity [23]: >=50% |
| – | CC(=O)OC1=C(c2cccc3ccccc23)Oc2cc3c(cc2-n2cccc21)OCCO3 | – | – | 0.1 | – | – | – | >=50% | Activity [23]: >=50% |
